Consider 25 molecules from ChEMBL document CHEMBL1139714, “Effects of alpha-substitutions on structure and biological activity of anticancer chalcones” (Bioorg Med Chem Lett, 2006).

One assay concerns K562. The assay is described as follows: Cytotoxicity against human K562 cells after 5 days by MTT assay. Type of assay: cell-based. The conditions noted are these: K562, 120 h. The method, boiled down: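 K562 human chronic myelogenous leukaemia cells were cultured at 37 °C with drug for 5 days, and growth was read by MTT assay. IC50 was taken as the concentration giving 50% inhibition of cell growth.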
For `COc1ccc(/C=C(\F)C(=O)c2cc(OC)c(OC)c(OC)c2)cc1F`, the IC50 (commonly the concentration that gives 50% inhibition) is 0.77 µM.
The molecule `COc1ccc(/C=C(\F)C(=O)c2cc(OC)c(OC)c(OC)c2)cc1O` registered an IC50 of 0.0137 µM.
On the same count and under the same terms, as for `COc1ccc(/C=C(\F)C(=O)c2cc(OC)c(OC)c(OC)c2)cc1`, the figure is 0.39 µM; as for `COc1ccc(/C=C(\F)C(=O)c2cc(OC)c(OC)c(OC)c2)c(F)c1`, 1.19 µM; as for `COc1cc(C(=O)/C(C#N)=C/c2ccc(OC)c(OC)c2OC)cc(OC)c1OC`, more than 10 µM.
Still for that read-out and setting: for `COc1cc(C(=O)/C(C#N)=C/c2ccc(C(F)(F)F)cc2)cc(OC)c1OC` the value was more than 10 µM.
The same measure, in the same setting: as for `COc1ccc(/C=C(\C#N)C(=O)c2cc(OC)c(OC)c(OC)c2)cc1Br`, the figure is more than 10 µM; as for `COc1ccc(/C=C(\C#N)C(=O)c2cc(OC)c(OC)c(OC)c2)cc1F`, more than 10 µM; as for `CCOC(=O)/C(=C/c1ccc(OC)c(O[Si](C)(C)C(C)(C)C)c1)C(=O)c1cc(OC)c(OC)c(OC)c1`, 4.29 µM.
The molecule `CCOC(=O)/C(=C/c1ccc(OC)c(OC)c1)C(=O)c1cc(OC)c(OC)c(OC)c1` had an IC50 of more than 10 µM.
The same measure, in the same setting: for `COc1ccc(/C=C(\F)C(=O)c2cc(OC)c(OC)c(OC)c2)cc1Br` the value was 6 µM; for `COc1ccc(/C=C(\F)C(=O)c2cc(OC)c(OC)c(OC)c2)cc1OC`, 1.21 µM; for `COc1cc(C(=O)/C(F)=C/c2ccc(OC)c(OC)c2OC)cc(OC)c1OC`, 10 µM.
On the same count and under the same terms, as for `CCOC(=O)/C(=C/c1ccc(OC)c(OC)c1OC)C(=O)c1cc(OC)c(OC)c(OC)c1`, the figure is more than 10 µM; as for `COc1cc(C(=O)/C(F)=C/c2ccc3c(c2)OCO3)cc(OC)c1OC`, 0.8 µM.
Still for that read-out and setting: for `COc1ccc(/C=C(\C#N)C(=O)c2cc(OC)c(OC)c(OC)c2)cc1O[Si](C)(C)C(C)(C)C` the value was more than 10 µM.
For `COc1ccc(/C=C(\C#N)C(=O)c2cc(OC)c(OC)c(OC)c2)c(F)c1`, the IC50 is more than 10 µM.
In turn, `COc1ccc(/C=C(\C#N)C(=O)c2cc(OC)c(OC)c(OC)c2)cc1O` yielded an IC50 of 4.2 µM.
On the same count and under the same terms, as for `COc1ccc(/C=C(\C#N)C(=O)c2cc(OC)c(OC)c(OC)c2)cc1`, the figure is more than 10 µM.
With `COc1cc(C(=O)/C(C#N)=C/c2ccc3c(c2)OCO3)cc(OC)c1OC`, the IC50 was more than 10 µM.
Same read-out and setting: as for `CCOC(=O)/C(=C/c1ccc(OC)cc1)C(=O)c1cc(OC)c(OC)c(OC)c1`, the figure is more than 10 µM; as for `CCOC(=O)/C(=C\c1ccc(OC)c(O)c1)C(=O)c1cc(OC)c(OC)c(OC)c1`, 0.87 µM.
Consider `COc1ccc(/C=C(\C#N)C(=O)c2cc(OC)c(OC)c(OC)c2)cc1OC`, for which the IC50 was more than 10 µM.

The next assay concerns the target Tubulin. Kind of assay: Inhibition of tubulin. The format is protein-complex assay, Homo sapiens.
Details: not given
`COc1ccc(/C=C(\F)C(=O)c2cc(OC)c(OC)c(OC)c2)cc1O` displayed an IC50 of 0.6 µM.
Same read-out and setting: as for `COc1ccc(/C=C(\F)C(=O)c2cc(OC)c(OC)c(OC)c2)cc1`, the figure is 4.6 µM; as for `COc1ccc(/C=C(\C)C(=O)c2cc(OC)c(OC)c(OC)c2)cc1O`, 1.8 µM.
`COc1ccc(/C=C/C(=O)c2cc(OC)c(OC)c(OC)c2)cc1O` registered a concentration for half-maximal inhibition (IC50) of 10 µM.
